Assays:
HCT-116 [1] = assay: Antiproliferative activity against human HCT116 cells incubated for 48 hrs by MTT assay; format: functional, cell-based; conditions: HCT-116, 48 h
In short: (§1)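 Cells kept at 37 °C in humidified 5% CO2: MDA-MB-231, MCF-7, HeLa and HCT116 in RPMI-1640; PC-3 in DMEM/F12; both media had 10% FBS. Compounds came from 60 mM DMSO stocks diluted in medium. At 70–80% confluence, cells got fresh medium with compound for 48 h at 37 °C, with 0.1% DMSO as negative control. MTT (5 mg/mL stock) was added for 4 h, and formazan was dissolved in DMSO and read at 570 nm. % inhibition was taken relative to control, IC50 was fitted, and data are mean ± SD of three independent experiments in duplicate.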

MDA-MB-231 = assay: Antiproliferative activity against human MDA-MB-231 cells incubated for 48 hrs by MTT assay; format: functional, cell-based; conditions: MDA-MB-231, 48 h; in short: as §1
MCF7 = assay: Antiproliferative activity against human MCF7 cells incubated for 48 hrs by MTT assay; format: functional, cell-based; conditions: MCF7, 48 h; in short: as §1
HeLa = assay: Antiproliferative activity against human HeLa cells incubated for 48 hrs by MTT assay; format: functional, cell-based; in short: as §1
PC-3 = assay: Antiproliferative activity against human PC3 cells incubated for 48 hrs by MTT assay; format: functional, cell-based; conditions: PC-3, 48 h; in short: as §1
CDK2/Cyclin A2 = CDK2/Cyclin A2 (Homo sapiens, UniProt P24941); assay: Inhibition of CDK2/cyclin A2 (unknown origin) using histone H1 and ATP as substrate incubated for 40 mins by kinase-glo luminescence assay; format: protein-complex assay
[2] = molecular target: T1, CDK2/Cyclin A2 (Homo sapiens) (UniProt P24941+P20248); assay: Inhibition of CDK2/cyclin A2 (unknown origin) using histone H1 and ATP as substrate at 1 uM incubated for 40 mins by kinase-glo luminescence assay relative to control; format: protein-complex assay
In short: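 Recombinant CDK2/cyclin A2 (0.2 µg/mL) was run with 0.1 mg/mL histone H1 and 10 µM ATP in 40 mM Tris pH 7.4, 10 mM MgCl2, 0.1 mg/mL BSA and 1 mM DTT, for 40 min at 30 °C. Compound was tested at 1 µM final, with 1% DMSO final. Remaining ATP was quantified by Kinase-Glo Plus luminescence, which is inversely related to kinase activity.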

HCT-116 [3] = assay: Induction of cell cycle arrest in human HCT116 cells assessed as accumulation at G0/G1 phase at 0.35 uM incubated for 24 hrs by PI staining based flow cytometric analysis (reference value: 37.26%); format: functional
HCT-116 [4] = assay: Induction of cell cycle arrest in human HCT116 cells assessed as accumulation at G2/M phase at 0.35 uM incubated for 24 hrs by PI staining based flow cytometric analysis (reference value: 17.48%); format: functional
HCT-116 [5] = assay: Induction of cell cycle arrest in human HCT116 cells assessed as accumulation at S phase at 0.35 uM incubated for 24 hrs by PI staining based flow cytometric analysis (reference value: 45.26%); format: functional
HCT-116 [6] = assay: Induction of cell cycle arrest in human HCT116 cells assessed as accumulation at G0/G1 phase at 0.7 uM incubated for 24 hrs by PI staining based flow cytometric analysis (reference value: 37.26%); format: functional
HCT-116 [7] = assay: Induction of cell cycle arrest in human HCT116 cells assessed as accumulation at G2/M phase at 0.7 uM incubated for 24 hrs by PI staining based flow cytometric analysis (reference value: 17.48%); format: functional
HCT-116 [8] = assay: Induction of cell cycle arrest in human HCT116 cells assessed as accumulation at S phase at 0.7 uM incubated for 24 hrs by PI staining based flow cytometric analysis (reference value: 45.26%); format: functional
HCT-116 [9] = assay: Induction of cell cycle arrest in human HCT116 cells assessed as accumulation at G0/G1 phase at 1.4 uM incubated for 24 hrs by PI staining based flow cytometric analysis (reference value: 37.26%); format: functional
HCT-116 [10] = assay: Induction of cell cycle arrest in human HCT116 cells assessed as accumulation at G2/M phase at 1.4 uM incubated for 24 hrs by PI staining based flow cytometric analysis (reference value: 17.48%); format: functional
HCT-116 [11] = assay: Induction of cell cycle arrest in human HCT116 cells assessed as accumulation at S phase at 1.4 uM incubated for 24 hrs by PI staining based flow cytometric analysis (reference value: 45.26%); format: functional
HCT-116 [12] = assay: Induction of apoptosis in human HCT116 cells assessed as live cells at 0.35 uM incubated for 24 hrs by Annexin-V-FITC/propidium iodide staining based flow cytometric analysis (reference value: 97.7%); format: functional
HCT-116 [13] = assay: Induction of apoptosis in human HCT116 cells assessed as early apoptotic cells at 0.35 uM incubated for 24 hrs by Annexin-V-FITC/propidium iodide staining based flow cytometric analysis (reference value: 2.28%); format: functional
HCT-116 [14] = assay: Induction of apoptosis in human HCT116 cells assessed as late apoptotic cells at 0.35 uM incubated for 24 hrs by Annexin-V-FITC/propidium iodide staining based flow cytometric analysis (reference value: 0.027%); format: functional
HCT-116 [15] = assay: Induction of apoptosis in human HCT116 cells assessed as necrotic cells at 0.35 uM incubated for 24 hrs by Annexin-V-FITC/propidium iodide staining based flow cytometric analysis (reference value: 0%); format: functional
HCT-116 [16] = assay: Induction of apoptosis in human HCT116 cells assessed as live cells at 0.7 uM incubated for 24 hrs by Annexin-V-FITC/propidium iodide staining based flow cytometric analysis (reference value: 97.7%); format: functional
HCT-116 [17] = assay: Induction of apoptosis in human HCT116 cells assessed as early apoptotic cells at 0.7 uM incubated for 24 hrs by Annexin-V-FITC/propidium iodide staining based flow cytometric analysis (reference value: 2.28%); format: functional
HCT-116 [18] = assay: Induction of apoptosis in human HCT116 cells assessed as late apoptotic cells at 0.7 uM incubated for 24 hrs by Annexin-V-FITC/propidium iodide staining based flow cytometric analysis (reference value: 0.027%); format: functional
HCT-116 [19] = assay: Induction of apoptosis in human HCT116 cells assessed as necrotic cells at 0.7 uM incubated for 24 hrs by Annexin-V-FITC/propidium iodide staining based flow cytometric analysis (reference value: 0%); format: functional
HCT-116 [20] = assay: Induction of apoptosis in human HCT116 cells assessed as live cells at 1.4 uM incubated for 24 hrs by Annexin-V-FITC/propidium iodide staining based flow cytometric analysis (reference value: 97.7%); format: functional
HCT-116 [21] = assay: Induction of apoptosis in human HCT116 cells assessed as early apoptotic cells at 1.4 uM incubated for 24 hrs by Annexin-V-FITC/propidium iodide staining based flow cytometric analysis (reference value: 2.28%); format: functional
HCT-116 [22] = assay: Induction of apoptosis in human HCT116 cells assessed as late apoptotic cells at 1.4 uM incubated for 24 hrs by Annexin-V-FITC/propidium iodide staining based flow cytometric analysis (reference value: 0.027%); format: functional
HCT-116 [23] = assay: Induction of apoptosis in human HCT116 cells assessed as necrotic cells at 1.4 uM incubated for 24 hrs by Annexin-V-FITC/propidium iodide staining based flow cytometric analysis (reference value: 0%); format: functional
[24] = molecular target: T1, CDK2/Cyclin A2 (Homo sapiens); assay: Potency index, ratio of AZD5438 IC50 to compound IC50 for CDK2/cyclin A2 (unknown origin) using histone H1 and ATP as substrate incubated for 40 mins by kinase-glo luminescence assay; format: protein-complex assay
HCT-116 [25] = assay: Induction of apoptosis in human HCT116 cells incubated for 24 hrs by Annexin-V-FITC/propidium iodide staining based flow cytometric analysis; format: functional, cell-based
HCT-116 [26] = assay: Induction of cell cycle arrest in human HCT116 cells assessed as debris content at 0.35 uM incubated for 24 hrs by PI staining based flow cytometric analysis (reference value: 0%); format: functional
HCT-116 [27] = assay: Induction of cell cycle arrest in human HCT116 cells assessed as debris content at 0.7 uM incubated for 24 hrs by PI staining based flow cytometric analysis (reference value: 0%); format: functional
HCT-116 [28] = assay: Induction of cell cycle arrest in human HCT116 cells assessed as debris content at 1.4 uM incubated for 24 hrs by PI staining based flow cytometric analysis (reference value: 0%); format: functional
HCT-116 [29] = assay: Induction of cell cycle arrest in human HCT116 cells incubated for 24 hrs by PI staining based flow cytometric analysis; format: functional

NS(=O)(=O)c1ccc(Nc2nccc(Nc3nc4ccc(F)cc4s3)n2)cc1
IC50 (HCT-116 [1]): 700 nM | IC50 (MDA-MB-231): 1800 nM | IC50 (MCF7): 10900 nM | IC50 (HeLa): 450 nM | IC50 (PC-3): 920 nM | IC50 (CDK2/Cyclin A2): 15.4 nM | inhibition [2]: 94% | Activity (HCT-116 [3]): 36.61% | Activity (HCT-116 [4]): 24.36% | Activity (HCT-116 [5]): 39.03% | Activity (HCT-116 [6]): 35.61% | Activity (HCT-116 [7]): 33.51% | Activity (HCT-116 [8]): 30.88% | Activity (HCT-116 [9]): 34.57% | Activity (HCT-116 [10]): 46.92% | Activity (HCT-116 [11]): 18.51% | Activity (HCT-116 [12]): 80.8% | Activity (HCT-116 [13]): 10.1% | Activity (HCT-116 [14]): 9.07% | Activity (HCT-116 [15]): 0.027% | Activity (HCT-116 [16]): 64.3% | Activity (HCT-116 [17]): 13% | Activity (HCT-116 [18]): 22.3% | Activity (HCT-116 [19]): 0.384% | Activity (HCT-116 [20]): 51.4% | Activity (HCT-116 [21]): 19.1% | Activity (HCT-116 [22]): 29.1% | Activity (HCT-116 [23]): 0.414% | Ratio IC50 [24]: 3 | Activity (HCT-116 [25]): Dose-dependent effect | Activity (HCT-116 [26]): 0.74% | Activity (HCT-116 [27]): 6.86% | Activity (HCT-116 [28]): 39.3% | Activity (HCT-116 [29]): Dose-dependent effect
